These results are taken from ChEMBL document CHEMBL5653631, “A Potent and Selective ULK1 Inhibitor Suppresses Autophagy and Sensitizes Cancer Cells to Nutrient Stress” (iScience, 2018).

The structures appear in SMILES notation.

Test [1] addresses T1, Serine/threonine-protein kinase Nek9 (Homo sapiens) (UniProt Q8TD19).
T1 sequence (whole entry): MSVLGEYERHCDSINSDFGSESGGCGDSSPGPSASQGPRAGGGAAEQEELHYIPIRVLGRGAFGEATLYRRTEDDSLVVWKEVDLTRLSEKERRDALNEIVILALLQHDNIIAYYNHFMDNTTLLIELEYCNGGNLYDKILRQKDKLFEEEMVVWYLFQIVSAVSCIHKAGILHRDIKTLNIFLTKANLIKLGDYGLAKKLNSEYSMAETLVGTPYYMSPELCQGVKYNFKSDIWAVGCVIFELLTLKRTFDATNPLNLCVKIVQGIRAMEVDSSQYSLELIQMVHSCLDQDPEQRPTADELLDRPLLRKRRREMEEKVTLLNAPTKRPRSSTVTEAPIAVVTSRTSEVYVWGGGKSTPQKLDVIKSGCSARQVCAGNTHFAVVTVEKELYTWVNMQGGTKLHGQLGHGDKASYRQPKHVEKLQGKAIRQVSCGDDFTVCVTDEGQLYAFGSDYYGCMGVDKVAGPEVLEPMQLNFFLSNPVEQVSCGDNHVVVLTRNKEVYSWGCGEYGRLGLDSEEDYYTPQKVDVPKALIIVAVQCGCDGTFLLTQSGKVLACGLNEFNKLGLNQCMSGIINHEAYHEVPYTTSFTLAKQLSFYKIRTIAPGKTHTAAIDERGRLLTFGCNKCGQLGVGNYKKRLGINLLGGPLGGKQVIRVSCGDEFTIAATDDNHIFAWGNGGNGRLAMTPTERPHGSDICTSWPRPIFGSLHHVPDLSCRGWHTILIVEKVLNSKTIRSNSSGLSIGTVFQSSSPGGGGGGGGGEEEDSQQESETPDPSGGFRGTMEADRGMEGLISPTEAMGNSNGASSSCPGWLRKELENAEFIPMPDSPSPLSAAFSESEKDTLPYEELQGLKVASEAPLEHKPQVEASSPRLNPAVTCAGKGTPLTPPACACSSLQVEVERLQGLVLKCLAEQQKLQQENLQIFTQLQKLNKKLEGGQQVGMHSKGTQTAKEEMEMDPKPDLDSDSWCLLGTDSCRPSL
As to the kind of experiment: Inhibition of human recombinant NEK9 at 500 nM in presence of ATP by radiometric assay relative to control.

Test [2] concerns the target T2, Beta-adrenergic receptor kinase 1 (Homo sapiens) (UniProt P25098).
T2 sequence (whole entry): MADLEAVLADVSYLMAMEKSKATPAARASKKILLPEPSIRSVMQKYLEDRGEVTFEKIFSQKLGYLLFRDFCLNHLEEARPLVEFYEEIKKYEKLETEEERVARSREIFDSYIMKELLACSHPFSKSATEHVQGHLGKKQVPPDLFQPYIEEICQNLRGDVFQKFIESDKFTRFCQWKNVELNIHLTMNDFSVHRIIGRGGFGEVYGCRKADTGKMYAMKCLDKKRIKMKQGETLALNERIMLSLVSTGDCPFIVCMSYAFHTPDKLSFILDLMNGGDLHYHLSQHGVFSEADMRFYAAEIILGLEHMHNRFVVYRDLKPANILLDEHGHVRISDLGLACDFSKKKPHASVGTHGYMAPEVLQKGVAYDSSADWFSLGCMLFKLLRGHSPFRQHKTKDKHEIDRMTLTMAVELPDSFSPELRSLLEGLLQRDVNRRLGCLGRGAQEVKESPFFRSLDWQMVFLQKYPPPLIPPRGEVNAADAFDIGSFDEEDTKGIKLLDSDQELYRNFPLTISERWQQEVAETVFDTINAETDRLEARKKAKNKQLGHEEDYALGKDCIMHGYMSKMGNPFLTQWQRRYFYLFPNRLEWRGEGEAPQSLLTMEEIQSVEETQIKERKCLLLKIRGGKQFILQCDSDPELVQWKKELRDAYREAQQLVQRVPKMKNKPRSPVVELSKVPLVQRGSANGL
As to the kind of experiment: Inhibition of human recombinant BARK1 at 15 nM in presence of ATP by radiometric assay relative to control. The gist of the method: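 Part of a radiometric in vitro activity panel of 327 recombinant human kinases. Each kinase was tested in duplicate at one inhibitor concentration. Activity remaining was expressed as a percentage of the vehicle control, and percent inhibition was taken as 100 minus that value.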

Test [3] concerns the target T3, Serine/threonine-protein kinase Nek1 (Homo sapiens) (UniProt Q96PY6).
T3 sequence (whole entry): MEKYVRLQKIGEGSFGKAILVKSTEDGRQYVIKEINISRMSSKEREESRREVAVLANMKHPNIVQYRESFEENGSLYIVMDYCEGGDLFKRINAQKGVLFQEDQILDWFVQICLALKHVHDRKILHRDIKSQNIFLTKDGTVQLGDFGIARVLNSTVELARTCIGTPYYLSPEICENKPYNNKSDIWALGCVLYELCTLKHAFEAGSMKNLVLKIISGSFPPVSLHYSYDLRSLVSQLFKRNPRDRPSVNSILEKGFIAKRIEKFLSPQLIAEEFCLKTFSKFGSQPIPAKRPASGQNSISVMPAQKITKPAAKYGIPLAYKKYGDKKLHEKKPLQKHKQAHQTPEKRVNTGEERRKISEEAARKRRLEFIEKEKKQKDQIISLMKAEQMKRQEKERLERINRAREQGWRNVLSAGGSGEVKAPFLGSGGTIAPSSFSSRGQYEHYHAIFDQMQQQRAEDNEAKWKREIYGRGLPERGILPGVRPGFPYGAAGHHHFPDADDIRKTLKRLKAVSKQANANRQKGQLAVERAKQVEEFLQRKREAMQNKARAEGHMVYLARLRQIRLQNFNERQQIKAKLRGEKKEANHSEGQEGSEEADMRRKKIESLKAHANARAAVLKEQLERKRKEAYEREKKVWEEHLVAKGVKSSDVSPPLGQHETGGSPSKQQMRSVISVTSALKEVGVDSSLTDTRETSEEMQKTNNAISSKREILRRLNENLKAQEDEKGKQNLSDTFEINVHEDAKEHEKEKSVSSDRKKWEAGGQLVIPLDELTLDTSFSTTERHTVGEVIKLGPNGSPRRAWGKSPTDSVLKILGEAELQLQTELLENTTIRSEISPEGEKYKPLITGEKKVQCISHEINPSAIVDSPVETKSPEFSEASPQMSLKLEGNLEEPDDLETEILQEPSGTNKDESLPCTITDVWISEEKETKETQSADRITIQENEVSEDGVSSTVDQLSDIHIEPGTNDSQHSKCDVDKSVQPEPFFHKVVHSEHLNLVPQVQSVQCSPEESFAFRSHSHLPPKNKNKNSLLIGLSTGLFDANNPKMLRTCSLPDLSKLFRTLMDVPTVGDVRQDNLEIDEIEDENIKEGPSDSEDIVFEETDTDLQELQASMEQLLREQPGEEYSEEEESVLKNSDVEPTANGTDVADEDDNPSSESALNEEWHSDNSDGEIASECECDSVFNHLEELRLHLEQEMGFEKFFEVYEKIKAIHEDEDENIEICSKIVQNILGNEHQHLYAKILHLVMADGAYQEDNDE
Kind of test: Inhibition of human recombinant NEK1 at 15 nM related to control ULK1.

Take `CNC(=O)c1ccccc1Oc1nc(Nc2cc(OC)c(OC)c(OC)c2)ncc1Br`: the inhibition – broadly, how much of the control response was suppressed – in test [1] was found to be 0%.
With `CC(C)[C@H](NC(=O)c1cc(-c2cnn3cc(-c4ccc(OCCN5CCCCC5)cc4)cnc23)cs1)C(F)(F)F`, the inhibition in test [2] worked out at 0%. The fold change (FC) in test [3] is 0.03.
